Results from different studies.
Protocols differ between the studies behind these lines.
Target: cGMP-dependent protein kinase 1 (PRKG1, Homo sapiens, UniProt Q13976)
Residues used in one study (Q13976 1-671): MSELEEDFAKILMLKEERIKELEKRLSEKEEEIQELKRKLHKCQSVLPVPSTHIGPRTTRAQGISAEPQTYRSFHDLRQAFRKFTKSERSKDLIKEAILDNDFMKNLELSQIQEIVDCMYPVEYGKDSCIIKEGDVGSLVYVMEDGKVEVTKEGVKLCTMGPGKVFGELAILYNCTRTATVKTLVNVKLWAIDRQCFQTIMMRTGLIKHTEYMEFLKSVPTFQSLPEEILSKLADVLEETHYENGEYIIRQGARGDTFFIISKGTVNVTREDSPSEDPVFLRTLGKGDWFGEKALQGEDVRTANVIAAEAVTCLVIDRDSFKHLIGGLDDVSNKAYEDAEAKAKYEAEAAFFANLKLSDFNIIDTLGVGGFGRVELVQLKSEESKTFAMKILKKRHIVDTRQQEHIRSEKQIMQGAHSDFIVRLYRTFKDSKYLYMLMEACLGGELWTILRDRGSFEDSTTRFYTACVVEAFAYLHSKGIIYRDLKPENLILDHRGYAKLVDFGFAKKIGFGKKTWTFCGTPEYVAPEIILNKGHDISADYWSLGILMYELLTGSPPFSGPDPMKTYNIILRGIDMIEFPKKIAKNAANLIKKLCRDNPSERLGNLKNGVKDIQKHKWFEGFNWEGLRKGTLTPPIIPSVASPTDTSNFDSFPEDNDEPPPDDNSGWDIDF

COc1cnc(Nc2cccc(S(N)(=O)=O)c2)nc1N1CCN(c2ccccc2)C(=O)C1
remaining binding (binding, competition with immobilised ligand; 1 µM): 100%

CS(=O)(=O)NCC[C@H](NC(=O)c1cncc2c1cnn2-c1ccc(F)cc1)c1ccnc(S(C)(=O)=O)c1
remaining binding (cell-free assay, competition with immobilised ligand; 1 µM): 96%

Cc1cnn2ncc(-c3ccnc(N(C)C)n3)c2c1
remaining binding (binding; 1 µM): 99%

C[C@@H](c1ccc(-n2cnc3c(N)ncnc32)cc1)N1CCc2nn(C)c(Cc3ccccc3)c2C1=O
remaining binding (binding, competition with immobilised ligand; 0.1 µM): 82%

Cc1c[nH]c2nccc(Oc3c(F)cc(Nc4cc(Cl)nc(N)n4)cc3F)c12
remaining binding (cell-free assay, competition with immobilised ligand; 0.1 µM): 49%

O=C(NCCCN1CCOCC1)c1ccc(Nc2nccc(-c3cc4ccccc4s3)n2)cc1
remaining binding (binding, competition with immobilised ligand; 1 µM): 99%

c1cncc(-c2cccc(Nc3nccc(NC4CCCCC4)n3)c2)c1
remaining binding (binding, competition with immobilised ligand; 10 µM): 100%

Cc1c(C(=O)O)cc(-c2ccc(C3CCNCC3)cc2)c2ccc(-c3ccc(C(F)(F)F)cc3)cc12
remaining binding (binding, competition with immobilised ligand; 1 µM): 97%

N[C@@H]1CCN(c2nccc(-c3cnn4ncccc34)n2)C1
remaining binding (binding; 1 µM): 100%

O=C(NCC1CCOCC1)c1n[nH]cc1NC(=O)c1c(F)cccc1F
remaining binding (binding, competition with immobilised ligand; 1 µM): 100%

O=C(c1ccc(Nc2nccc(-c3cc4ccccc4s3)n2)cc1)N1CCC(N2CCCC2)CC1
remaining binding (binding, competition with immobilised ligand; 1 µM): 100%

CC1CCCN1c1nccc(-c2cnn3ncccc23)n1 (stereo not drawn)
remaining binding (binding; 1 µM): 89%

CN([C@@H]1CCc2c(CC(=O)O)c3cc(S(C)(=O)=O)ccc3n2C1)S(=O)(=O)c1ccc(F)cc1
remaining binding (cell-free assay, competition with immobilised ligand; 1 µM): 95%

O=C(c1ccc(Nc2ncc(Cl)c(-c3ccc(Cl)s3)n2)cc1)N1CCC(N2CCCC2)CC1
remaining binding (binding, competition with immobilised ligand; 1 µM): 100%

CN(C)c1nccc(-c2cnc3ncccn23)n1
remaining binding (binding; 1 µM): 81%

COc1cnc(Nc2cccc(S(N)(=O)=O)c2)nc1N1CCN(c2ccccc2)CC1
remaining binding (binding, competition with immobilised ligand; 1 µM): 100%

CCOC(=O)c1cc2cc(-c3cc(C(=O)NCc4ccc(C(=O)O)cc4)nn3C)ccc2[nH]1
remaining binding (cell-free assay, competition with immobilised ligand; 0.1 µM): 91%

F[C@@H]1CCN(c2nccc(-c3cnn4ncccc34)n2)C1
remaining binding (binding; 1 µM): 90%

CCN1CCN(Cc2ccc(C(=O)Nc3ccc(C)c(Oc4ccc5c(c4)CC(=O)N5)c3)cc2C(F)(F)F)CC1
remaining binding (binding, competition with immobilised ligand; 1 µM): 100%

CC1=C(C#N)[C@@H](c2ccc3[nH]nc(C)c3c2)C(C#N)=C(c2ccc(Cl)cc2)N1
remaining binding (cell-free assay, competition with immobilised ligand; 1 µM): 86.9%

C[C@H]1CCN(c2nccc(-c3cnn4ncccc34)n2)C1
remaining binding (binding; 1 µM): 98%
